ChEMBL document CHEMBL1165950, “Design and synthesis of new potent anticancer pyrazoles with high FLT3 kinase inhibitory selectivity” (Bioorg Med Chem, 2010)

Legend:
Assay type in all cases: functional
OVCAR-8 [1] = assay: Cytotoxicity against human OVCAR8 cells assessed as cell growth at 10 uM after 48 hrs by sulforhodamine B assay; conditions: OVCAR-8, 48 h, read-out: Activity
NCI/ADR-RES [2] = assay: Cytotoxicity against human NCI/ADR-RES cells assessed as cell growth at 1 uM after 48 hrs by sulforhodamine B assay; conditions: read-out: Activity
NCI-H522 [3] = assay: Cytotoxicity against human NCI-H522 cells assessed as cell growth at 0.001 uM after 48 hrs by sulforhodamine B assay; conditions: NCI-H522, 48 h, read-out: Activity
SW-620 [4] = assay: Cytotoxicity against human SW620 cells assessed as cell growth at 10 uM; conditions: read-out: Activity
In short: (§1)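 NCI-60 screen: cells grown in RPMI 1640 with 5% FBS and 2 mM L-glutamine, plated at 5000–40,000 cells/well according to doubling time, and preincubated 24 h at 37 °C, 5% CO2. The single 10 µM dose (DMSO stock) was added, then incubated 48 h. Cells were TCA-fixed and stained with 0.4% SRB, read at 515 nm, and growth % calculated against time-zero and control plates.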

NCI-H322M = assay: Cytotoxicity against human NCI-H322M cells assessed as cell growth at 10 uM after 48 hrs by sulforhodamine B assay; conditions: read-out: Activity
[5] = Cytotoxicity against human Hs 578T cells assessed as cell growth at 0.001 uM after 48 hrs by sulforhodamine B assay; conditions: read-out: Activity
NCI-H460 = assay: Growth inhibition of human NCI-H460 cells after 48 hrs by sulforhodamine B assay; conditions: NCI-H460, 48 h
In short: (§2)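 NCI 60-cell screen, five-dose mode. Cells grown in RPMI 1640 with 5% FBS and 2 mM L-glutamine and plated at 5000-40,000 cells/well according to doubling time. After 24 h preincubation, a Tz plate was TCA-fixed. Five concentrations (10-fold or 1/2 log dilutions) were applied for 48 h at 37 °C. SRB staining read at 515 nm. IC50 taken from [(Ti-Tz)/(C-Tz)]×100 = 50.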

LOX IMVI [6] = assay: Cytotoxicity against human LOXIMVI cells assessed as cell growth at 10 uM after 48 hrs by sulforhodamine B assay; conditions: read-out: Activity
KM12 = assay: Cytotoxicity against human KM12 cells assessed as cell growth at 10 uM after 48 hrs by sulforhodamine B assay; conditions: KM12, 48 h, read-out: Activity
SF-539 = assay: Cytotoxicity against human SF539 cells assessed as cell growth at 10 uM; conditions: read-out: Activity; in short: as §1
HCT-116 = assay: Cytotoxicity against human HCT116 cells assessed as cell growth at 0.01 uM after 48 hrs by sulforhodamine B assay; conditions: HCT-116, 48 h, read-out: Activity
BT-549 = assay: Cytotoxicity against human BT549 cells assessed as cell growth at 1 uM after 48 hrs by sulforhodamine B assay; conditions: BT-549, 48 h, read-out: Activity
In short: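 NCI-60 five-dose screen. Cells were grown in RPMI 1640 with 5% FBS and 2 mM L-glutamine, plated at 5000–40,000 cells/well and preincubated for 24 h. Time-zero plates were TCA-fixed. DMSO-solubilized drug was added at five concentrations (10-fold or ½-log serial dilutions) for 48 h at 37 °C, 5% CO2. Cells were TCA-fixed, stained with 0.4% SRB and read at 515 nm. Percent growth used time-zero, control and test absorbances.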

LOX IMVI [7] = assay: Cytotoxicity against human LOXIMVI cells assessed as cell growth at 0.01 uM after 48 hrs by sulforhodamine B assay; conditions: read-out: Activity
SN12C = assay: Cytotoxicity against human SN12C cells assessed as cell growth at 0.01 uM after 48 hrs by sulforhodamine B assay; conditions: read-out: Activity
OVCAR-8 [8] = assay: Cytotoxicity against human OVCAR8 cells assessed as cell growth at 100 nM after 48 hrs by sulforhodamine B assay; conditions: OVCAR-8, 48 h, read-out: Activity
M14 = assay: Cytotoxicity against human M14 cells assessed as cell growth at 10 uM after 48 hrs by sulforhodamine B assay; conditions: M14, 48 h, read-out: Activity
UACC-62 [9] = assay: Cytotoxicity against human UACC62 cells assessed as cell growth at 0.001 uM after 48 hrs by sulforhodamine B assay; conditions: UACC-62, 48 h, read-out: Activity
OVCAR-5 [10] = assay: Cytotoxicity against human OVCAR5 cells assessed as cell growth at 10 uM; conditions: read-out: Activity; in short: as §1
SF-295 = assay: Cytotoxicity against human SF295 cells assessed as cell growth at 10 uM; conditions: read-out: Activity; in short: as §1
SF-268 = assay: Cytotoxicity against human SF268 cells assessed as cell growth at 10 uM after 48 hrs by sulforhodamine B assay; conditions: SF-268, 48 h, read-out: Activity
OVCAR-3 = assay: Cytotoxicity against human OVCAR-3 cells assessed as cell growth at 1 uM after 48 hrs by sulforhodamine B assay; conditions: OVCAR-3, 48 h, read-out: Activity
OVCAR-8 [11] = assay: Growth inhibition of human OVCAR8 cells after 48 hrs by sulforhodamine B assay; conditions: OVCAR-8, 48 h; in short: as §2
NCI/ADR-RES [12] = assay: Cytotoxicity against human NCI/ADR-RES cells assessed as cell growth at 10 uM; conditions: read-out: Activity; in short: as §1
UACC-62 [13] = assay: Cytotoxicity against human UACC62 cells assessed as cell growth at 10 uM; conditions: read-out: Activity; in short: as §1
Malme-3M = assay: Cytotoxicity against human MALME-3M cells assessed as cell growth at 0.01 uM after 48 hrs by sulforhodamine B assay; conditions: read-out: Activity
OVCAR-4 = assay: Growth inhibition of human OVCAR4 cells after 48 hrs by sulforhodamine B assay; conditions: OVCAR-4, 48 h; in short: as §2
OVCAR-5 [14] = assay: Cytotoxicity against human OVCAR5 cells assessed as cell growth at 0.01 uM after 48 hrs by sulforhodamine B assay; conditions: OVCAR-5, 48 h, read-out: Activity
OVCAR-8 [15] = assay: Cytotoxicity against human OVCAR8 cells assessed as cell growth at 0.001 uM after 48 hrs by sulforhodamine B assay; conditions: OVCAR-8, 48 h, read-out: Activity
SW-620 [16] = assay: Cytotoxicity against human SW620 cells assessed as cell growth at 10 uM after 48 hrs by sulforhodamine B assay; conditions: SW-620, 48 h, read-out: Activity
IGROV-1 = assay: Cytotoxicity against human IGROV1 cells assessed as cell growth at 0.001 uM after 48 hrs by sulforhodamine B assay; conditions: IGROV-1, 48 h, read-out: Activity
SNB-19 = assay: Cytotoxicity against human SNB19 cells assessed as cell growth at 10 uM after 48 hrs by sulforhodamine B assay; conditions: SNB-19, 48 h, read-out: Activity
T47D = assay: Growth inhibition of human T47D cells after 48 hrs by sulforhodamine B assay; in short: as §2
NCI-H522 [17] = assay: Cytotoxicity against human NCI-H522 cells assessed as cell growth at 100 nM after 48 hrs by sulforhodamine B assay; conditions: NCI-H522, 48 h, read-out: Activity
[18] = Cytotoxicity against human RPMI8266 cells assessed as cell growth at 100 nM after 48 hrs by sulforhodamine B assay; conditions: read-out: Activity
[19] = read-out: LC50 (the source's name)

Cc1cc(O)cc(-c2nn(CC#N)cc2-c2ccnc(-c3ccc(Oc4ccccc4)cc3)c2)c1
growth at 10 µM (OVCAR-8 [1]): -88% | growth at 1 µM (NCI/ADR-RES [2]): -50% | growth at 0.001 µM (NCI-H522 [3]): 83% | growth at 10 µM (SW-620 [4]): 53.9% | growth at 10 µM (NCI-H322M): -89% | growth at 0.001 µM [5]: 103% | GI50 (NCI-H460): 1870 nM | TGI (NCI-H460): 3.58 µM | CC50 (NCI-H460; [19]): 6.85 µM | growth at 10 µM (LOX IMVI [6]): -86% | growth at 10 µM (KM12): -100% | growth at 10 µM (SF-539): 75.5% | growth at 0.01 µM (HCT-116): 94% | growth at 1 µM (BT-549): 4% | growth at 0.01 µM (LOX IMVI [7]): 101% | growth at 0.01 µM (SN12C): 88% | growth at 0.1 µM (OVCAR-8 [8]): 87% | growth at 10 µM (M14): -94% | growth at 0.001 µM (UACC-62 [9]): 92% | growth at 10 µM (OVCAR-5 [10]): 96.8% | growth at 10 µM (SF-295): 77.7% | growth at 10 µM (SF-268): -95% | growth at 1 µM (OVCAR-3): -63% | GI50 (OVCAR-8 [11]): 2080 nM | TGI (OVCAR-8 [11]): 5.54 µM | CC50 (OVCAR-8 [11]; [19]): 21.9 µM | growth at 10 µM (NCI/ADR-RES [12]): 37.9% | growth at 10 µM (UACC-62 [13]): 68.1% | growth at 0.01 µM (Malme-3M): 77% | GI50 (OVCAR-4): 4.56 µM | TGI (OVCAR-4): 16 µM | CC50 (OVCAR-4; [19]): 48.6 µM | growth at 0.01 µM (OVCAR-5 [14]): 72% | growth at 0.001 µM (OVCAR-8 [15]): 96% | growth at 10 µM (SW-620 [16]): -100% | growth at 0.001 µM (IGROV-1): 98% | growth at 10 µM (SNB-19): -93% | GI50 (T47D): 2040 nM | LC50 (T47D): 39.1 µM | TGI (T47D): 5.81 µM | growth at 0.1 µM (NCI-H522 [17]): 87% | growth at 0.1 µM [18]: 88%
